Reference: ChEMBL document CHEMBL1121536, “C(14)-fluorinated prostaglandins: synthesis and biological evaluation of the methyl esters of (+)-14-fluoro-, (+)-15-epi-14-fluoro-, (+)-13(E)-14-fluror-, and (+)-13(E)-15-epi-14-fluoroprostaglandin F2 alpha” (1980)

What was measured:
[1] = test system: Cricetinae gen. sp.; assay: The compound was evaluated for the hamster uterine contraction in vitro on uterine strips
[2] = test system: Gerbillinae; assay: The compound was evaluated for the gerbil colon contraction in vitro on colon strips
[3] = test system: Cricetinae gen. sp.; assay: The compound was evaluated for the antifertility activity in hamster at 12.5 ug administered subcutaneously; type: functional, Cricetulus griseus
How it was run: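 Hamsters were dosed subcutaneously, daily, in groups of ten. The minimum effective dose was the lowest dose per hamster per day giving no pregnancies (no implants) in the group. Potency was derived by comparing each compound's minimum effective dose with that of natural PGF2α.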

Row | Compound | relative potency (PGF2α = 1) [1] | relative potency (PGF2α = 1) [2] | relative potency (PGF2α = 1) [3]
1 | CCCCC[C@@H](O)/C(F)=C\[C@@H]1[C@@H](C/C=C\CCCC(=O)OC)[C@@H](O)C[C@H]1O | 0.36 | 0.15 | > 1
2 | CCCCC[C@@H](O)/C(F)=C/[C@@H]1[C@@H](C/C=C\CCCC(=O)OC)[C@@H](O)C[C@H]1O | 0.025 | 0.0034 | 0.5
3 | CCCCC[C@H](O)/C(F)=C/[C@@H]1[C@@H](C/C=C\CCCC(=O)OC)[C@@H](O)C[C@H]1O | 0.263 | 0.023 | < 0.5
4 | CCCCC[C@H](O)/C(F)=C\[C@@H]1[C@@H](C/C=C\CCCC(=O)OC)[C@@H](O)C[C@H]1O | 0.0002 | 0.002 | < 0.1
5 | CCCCC[C@H](O)/C=C/[C@@]1(F)[C@H](O)C[C@H](O)[C@@H]1C/C=C\CCCC(=O)OC | 0.28 | 0.001 | 12.5
6 | CCCCC[C@@H](O)/C=C/[C@@]1(F)[C@H](O)C[C@H](O)[C@@H]1C/C=C\CCCC(=O)OC | 0.022 | 0.011 | 1
